Hits are enriched below; roughly 1.3% of the tested compounds scored in any of these assays.
UCH37 inh: blocks the human deubiquitinase UCH37; Q9Y5K5; purified proteasome/UCH37, Ub-AMC cleavage fluorescence; inhibition, % (no concentration beside the values); hit rate 0.33% among 330,000; AID 588478;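 active = mean inhibition over replicate wells above about 20%, limit read from the data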;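 also: 0% = compound-free wells with enzyme and 100% = wells lacking proteasome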
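System: Proteasome-associated human UCH37 deubiquitinase; Input: 0.15 nM proteasome in added enzyme buffer; Also added: Ub-AMC substrate from 1 µM stock; Incubation: 30 min compound-proteasome preincubation then 25 min substrate reaction, room temperature; Detection: fluorescence, ex 355 nm, em 460 nm; Read-out: % inhibition of Ub-AMC cleavage fluorescence; Benchmarks: no-proteasome and no-compound wells.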
NSD2 HMT inh: inhibitors of human histone methyltransferase NSD2; O96028; NSD2 peptide methylation, AlphaScreen, 120 min; inhibition, % at 12.5 µM; hit rate 0.54% among 310,000; AID 743445; in the data active = inhibition above about 50%
LEDGF integ inh: blocks HIV-1 LEDGF/p75-dependent DNA integration | hit rate 0.64% among 370,000 | inhibition, % at 3.7 µM | TR-FRET IN-LEDGF/p75 DNA integration, Eu/Cy5;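 active = inhibition above the screen-wide mean plus 3 SD, cut at about 13% in these data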;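 also: signal is the Cy5 over europium emission ratio at 671 and 618 nm; 0% = plate median of compound wells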
CASP6 VEID inh: blocks human caspase-6 cleavage activity; AID 686996; purified caspase-6, Z-VEID-R110 cleavage fluorescence; P55212; hit rate 0.53% among 350,000; inhibition, % at 12.5 µM;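 active = mean inhibition across replicates at least about 35%, with every replicate also reaching that limit, limit read from the data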;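 also: 0% = median of neutral control wells and 100% = no fluorescence left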
Target sequence (P55212 24-179 limits assumed): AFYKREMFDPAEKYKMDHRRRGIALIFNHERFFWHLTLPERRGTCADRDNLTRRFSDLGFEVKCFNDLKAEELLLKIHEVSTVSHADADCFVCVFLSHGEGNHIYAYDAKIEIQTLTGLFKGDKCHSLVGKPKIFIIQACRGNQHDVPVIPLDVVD
Target sequence (P55212 194-293 limits assumed): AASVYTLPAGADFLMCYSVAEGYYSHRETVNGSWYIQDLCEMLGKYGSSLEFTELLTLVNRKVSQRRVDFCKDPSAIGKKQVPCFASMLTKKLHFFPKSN
TDP2 inh: blocks human TDP2 phosphodiesterase activity; O95551; inhibition, % at 12.8 µM; recombinant TDP2, T5PNP hydrolysis, p-nitrophenol absorbance 415 nm; hit rate 0.34% among 370,000; AID 720702;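 active = inhibition above the mean of all tested compounds plus 3 SD, set per campaign, cut at about 25% in these data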;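 also: 0% = DMSO with enzyme and 100% = buffer with substrate but no TDP2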
Target sequence (O95551 whole entry, looked up): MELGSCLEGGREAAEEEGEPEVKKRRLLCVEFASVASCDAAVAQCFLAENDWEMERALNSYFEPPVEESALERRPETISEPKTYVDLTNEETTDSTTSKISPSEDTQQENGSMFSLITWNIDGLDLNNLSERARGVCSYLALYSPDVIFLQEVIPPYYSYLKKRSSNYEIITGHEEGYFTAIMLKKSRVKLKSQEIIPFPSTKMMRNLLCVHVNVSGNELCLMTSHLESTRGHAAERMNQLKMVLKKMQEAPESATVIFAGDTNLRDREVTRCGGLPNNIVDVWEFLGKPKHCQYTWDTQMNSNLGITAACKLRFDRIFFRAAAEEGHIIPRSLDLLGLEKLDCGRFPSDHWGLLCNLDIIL
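Evaluation: % inhibition relative to enzyme-containing and enzyme-free wells. Material: recombinant human TDP2. Benchmarks: enzyme-free and DMSO wells. Timing: enzyme reaction with compound for 2 h at 37 °C. Compound dosing: 12.8 µM only. Measured by: p-Nitrophenol epi absorbance. Reagent: T5PNP substrate at 5 mM, a TopII-DNA adduct mimic. Replication: single well per compound.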
TDP2 confirm: confirmation of human TDP2 inhibitors. shares compounds with TDP2 inh. recombinant human TDP2, absorbance read-out. inhibition, % at 12.8 µM. hit rate 22% among 1,100; in the data active = inhibition above about 25%;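 also: 0% = vehicle with enzyme and 100% = no enzyme buffer only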
IN multimer act: counter-screen for LEDGF/p75 integration inhibitors: HIV-1 integrase multimerization activators; shares compounds with LEDGF integ inh; TR-FRET HIV-1 integrase multimerization, biochemical; activation, % at 7.7 µM; hit rate 17% among 2,000; AID 1053131; in the data active = activation above about 8.9%
TRFRET interf: counter-screen for LEDGF/p75 integration inhibitors: TR-FRET optical interference | inhibition, % at 7.7 µM | TR-FRET optical interference counterscreen, HIV-1 IN multimerization | shares compounds with LEDGF integ inh | AID 1053135 | 2,000 tested, under 10 active;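 active = inhibition above the mean over all tested compounds plus 3 SD, which no compound reached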;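 also: 0% = integrase with antibodies and DMSO and 100% = antibodies without integrase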
LEDGF integ conf: confirmation of HIV-1 LEDGF/p75-dependent integration inhibitors; inhibition, % at 3.7 µM; TR-FRET LEDGF/p75-dependent HIV-1 integration, biochemical; shares compounds with LEDGF integ inh; AID 1053136; hit rate 36% among 2,000; in the data active = inhibition above about 14%
* = called active by the depositor; i = inactive; . = no result shown; ! = not active in a repeat.

SMILES	UCH37 inh	NSD2 HMT inh	LEDGF integ inh	CASP6 VEID inh	TDP2 inh	TDP2 confirm	IN multimer act	TRFRET interf	LEDGF integ conf
COc1ccc(C=Nc2nc3ccccc3n2CCN2CCCCC2)cc1OC	4.5	.	.	.	.	.	.	.	.
COc1ccc(CNC(=O)CC(C)=NNC(=O)COc2ccc(C)cc2Br)cc1	0.1	.	.	.	.	.	.	.	.
CS(=O)(=O)N1CCC(C(=O)Nc2c(F)cccc2F)CC1	-1.0	-1.3	-1.1	.	-0.9	.	.	.	.
Oc1c(Br)cc(Br)cc1CNc1cccc2cccnc12	6.4	4.6	39.5*	0.4	35.5*	26.9*	0.4	-1.4	21.3*
CCc1nnc(N/N=C/c2cc(C)c(C)cc2C)n1N	.	0.5	57.8*	9.3	65.4*	7.7	-2.2	11.3	-4.1
O=C(COC(=O)c1ccc([N+](=O)[O-])o1)NCCc1ccccc1	12.1	25.3	7.4	29.0	-6.7	.	.	.	.
Nc1cccc2nsnc12	5.0	0.5	6.3	2.3	59.9*	5.0	.	.	.
Cc1[nH]n(-c2ccccc2)c(=O)c1C(c1ccc(O)c([N+](=O)[O-])c1)c1c(C)[nH]n(-c2ccccc2)c1=O	7.4	4.8	38.3*	.	88.7*	9.3	3.7	-18.8	-4.1
CCOC(=O)c1c(N)n(CCOC(=O)c2cccs2)c2nc3ccccc3nc12	i	.	32.5*	.	75.5*	-6.2	1.0	-3.4	-3.0
COc1cc(/C=N\Nc2nncn2N)ccc1OC(C)=O	.	-2.1	58.4*	4.4	57.1*	4.9	-0.3	1.1	2.2
CC1=NN(c2cccc(Cl)c2)C(=O)C1	4.7	.	1.8	3.9	51.4*	9.6	.	.	.
COc1ccc(OC)c(C=NNc2nncn2N=Cc2cc(OC)ccc2OC)c1	-5.1	.	.	.	.	.	.	.	.
Oc1ccc2ccccc2c1C=Nc1ccc(N2CCOCC2)cc1	5.9	-1.8	28.1*	.	31.4*	4.6	1.8	-8.8	-1.4
COc1cc(/C=N/Nc2nncn2/N=C/c2ccc(O)c(OC)c2)ccc1O	.	-0.4	47.9*	4.2	67.3*	7.5	6.8	-24.2	-5.9
COc1ccc(-c2c3c(nc4sc5c(=O)[nH]c(C)nc5c24)CCC3)cc1	-87.6	-0.3	4.6	.	-6.7	.	.	.	.
O=C1C(c2c(O)[nH]c3ccccc23)=Nc2ccccc21	2.9	.	-1.4	2.4	5.0	.	.	.	.
CCOc1cc(/C=N/Nc2nnc(C)n2N)ccc1O	.	5.5	66.0*	3.4	47.9*	4.8	0.8	-2.8	-3.9
COc1cc2ccnc(C=O)c2cc1OC	.	-0.5	.	.	.	.	.	.	.
O=C(O)c1ccc(S(=O)(=O)c2ccc3c(c2)C(=O)N(c2ccc(O)cc2)C3=O)cc1	0.4	-0.3	15.9*	11.1	38.0*	6.7	1.6	-8.0	6.6
CCc1nnc(N/N=C/c2c(F)cccc2Cl)n1N	.	-6.2	56.6*	0.5	57.8*	4.5	-0.4	1.5	-6.4
COc1ccc(C2=NN(c3ccccc3)C(=O)/C2=C\c2ccc(O)c(OC)c2)cc1	3.9	37.1	16.8*	4.0	45.6*	2.0	1.3	-4.8	-1.9
C[c-]1[c-](C)[c-](C)[c-](C)[c-]1C.[Fe].c1cc2nccc(N3CCCC3)[c-]2c1 (configuration not stated)	2.4	.	19.5*!	38.0*!	33.8*	26.2*!	-0.2	1.3	49.1*
CCOc1cc(N2CCOCC2)c(OCC)cc1NC(=O)CSc1ncccc1C(=O)O	1.3	3.3	28.5*	20.2	29.6*	5.5	1.8	-9.1	3.0
COc1ccc(C=NNC(=O)C(=O)/C=C2\NC3(CCCC3)Cc3ccccc32)cc1	7.8	.	.	.	.	.	.	.	.
CC(C)(C)NC(=O)CN(Cc1ccc2c(c1)OCO2)C(=O)CNS(=O)(=O)c1ccc(F)cc1	4.8	45.3	1.8	.	-2.8	.	.	.	.
SMILES	UCH37 inh	NSD2 HMT inh	LEDGF integ inh	CASP6 VEID inh	TDP2 inh	TDP2 confirm	IN multimer act	TRFRET interf	LEDGF integ conf
Cc1ccc2cc(C=NNC(=O)[C@H]3C[C@@H]3c3ccccc3)c(Cl)nc2c1	-46.6	.	.	.	.	.	.	.	.
COc1ccc([N+](=O)[O-])cc1C=NNc1nc(N2CCCCC2)nc(N2CCCCC2)n1	5.1	.	.	.	.	.	.	.	.
COC(=O)c1cccc(C=NNC(N)=S)c1O	-67.9	.	.	.	.	.	.	.	.
CCc1nnc(N/N=C/c2ccc(-c3ccc([N+](=O)[O-])cc3)o2)n1N	.	10.9	45.9*	6.0	67.8*	-4.7	8.7	-30.7	3.8
CCN(CC)c1ccc(C=NN2CCN(Cc3ccc(C)cc3)CC2)c(O)c1	2.3	.	.	.	.	.	.	.	.
COc1ccc(-c2cc(=O)n(CCC#N)[nH]2)cc1	5.7	.	42.4*	.	91.9*	8.5	-0.4	1.4	0.8
CN(C)c1ccc(C=c2c3ccccc3n3c2cc(-c2ccccc2)[n+]3C)cc1	.	4.0	12.2	18.6	30.4*	9.5	.	.	.
CCN(CC)c1ccc(C=NNC(=S)NCc2ccco2)cc1	-66.6	.	.	.	.	.	.	.	.
Cc1c(NC(=O)C(C)OC(=O)c2sc3ccccc3c2Cl)c(=O)n(-c2ccccc2)n1C (configuration not stated)	4.0	3.0	4.6	1.3	9.2	.	.	.	.
CCOc1ccc(NC(=O)CN(C)C(=O)c2ccccc2OCc2c(C)noc2C)cc1OCC	-1.7	-0.5	-2.1	-239.2	25.6*	9.7	.	.	.
Cc1ccc(NC(=O)CCSc2nnc(C)o2)cc1	.	-1.9	0.5	-1.0	27.9*	6.5	.	.	.
CCC(COC)Oc1cc(NCc2ccccc2)c2ncn(C(C)C)c2c1 (configuration not stated)	7.8	.	26.5*	4.8	60.9*	34.5*	0.2	-0.8	29.6*
N#Cc1c(/N=C/c2ccc(-c3ccc(C(=O)O)c(Cl)c3)o2)sc2c1CCCC2	.	28.3	-9.6	27.8	0.1	.	.	.	.
COc1ccc2c(c1)Cc1sc(NC(=O)c3ccco3)nc1-2	-1.3	25.7	37.7*	.	64.3*	9.7	5.6	-20.0	3.1
O=C(Cn1ncc2c1-c1ccccc1OC2)N1CCN(Cc2ccccc2)CC1	2.7	0.1	1.7	-0.8	28.5*	9.6	.	.	.
O=C(CN(Cc1ccccc1)S(=O)(=O)c1ccccc1)NN=Cc1ccc2c(c1)OCO2	4.8	.	.	.	.	.	.	.	.
CCC(CO)Oc1cc(NC(=O)c2ccc(N)cc2)c2ncn(C(C)C)c2c1 (configuration not stated)	3.6	.	13.9*	38.2*	36.9*	34.3*	0.6	-3.1	24.8*
COc1ccc(C=NN2C(C)CCCC2C)cc1OC (configuration not stated)	5.1	.	.	.	.	.	.	.	.
Cc1ccc(-n2nc3c(c2NC(=O)C2CC2)CS(=O)(=O)C3)cc1	2.2	-4.6	-0.3	-1.4	26.7*	6.5	.	.	.
CC[C@H](C)[C@H](NC(N)=O)C(=O)NCCc1ccc(OC)c(OC)c1	1.7	-2.0	-1.4	-1.6	24.7*	11.1	.	.	.
